The source of these data is ChEMBL document CHEMBL5500387, “Design, synthesis of combretastatin A-4 piperazine derivatives as potential antitumor agents by inhibiting tubulin polymerization and inducing autophagy in HCT116 cells” (Eur J Med Chem, 2024).

For one data set, the target named is Tubulin (Homo sapiens) (UniProt P68371+Q9H4B7+P0DPH7+P68366+Q13509+Q71U36+P04350+Q3ZCM7+P07437+P68363+Q9BQE3+Q6PEY2+Q13885+Q9BVA1+Q9BUF5). Put plainly: Inhibition of tubulin polymerization in human HCT-116 cells measured after 48 hrs by immunofluorescent staining based analysis. It counts as cell-based. The following applies: dose 0.1-0.3 µM. Put shortly: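 HCT116 cells (1×10^5/well suspension) settled on glass slides overnight at 37 °C, 5% CO2. Treated 48 h with 0.1, 0.2 or 0.3 μM, or 0.1% DMSO. Fixed in 4% paraformaldehyde, permeabilised with 0.5% Triton X-100, blocked. Anti-α-tubulin (1:4000) at 4 °C overnight, then Alexa488 anti-mouse IgG 1 h. DAPI mount, confocal imaging.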

Data set [1] concerns A549. As to the kind of experiment: Induction of apoptosis in human A549 cells assessed as dead cells at 0.1 uM measured after 24 hrs by Annexin V-APC/PI staining based flow cytometry analysis (reference value: 0.50%). In kind it is functional. On the technique in general: In flow cytometry, cells or beads pass a laser one at a time.
Data set [2] concerns A549. As to the kind of experiment: Induction of apoptosis in human A549 cells assessed as early apoptotic cells at 0.3 uM measured after 24 hrs by Annexin V-APC/PI staining based flow cytometry analysis (reference value: 1.73%). In kind it is functional.
The subject of data set [3] is A549. Put plainly: Induction of cell cycle arrest in human A549 cells assessed as accumulation of cells at S phase at 0.3 uM measured after 24 hrs by PI/RNase staining based analysis (reference value: 24.95%). In kind it is functional.
In data set [4] the test system is A549. Put plainly: Cytotoxicity against human A549 cells assessed as inhibition of cell proliferation measured after 72 hrs by CCK-8 assay. It counts as functional, cell-based. The note with it: A549, 72 h. Put shortly:
(§1)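 Cells seeded at 2×10^3 per well and grown overnight in 10% FBS medium: HCT116 in McCoy's 5A, A549 and AGS in F-12K, SK-MES-1 in DMEM. Compounds added at varied concentrations with 0.1% DMSO control, 72 h at 37 °C. 10% CCK-8 for 2 h, then A450 read. Survival = (As−Ab)/(Ac−Ab)×100%. IC50 from curve fitting.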
On the technique in general: Tetrazolium assays rely on reduction of a dye to a coloured formazan, in cell work by metabolically active cells.

The test system of data set [5] is HCT-116. As to the kind of experiment: Induction of cell cycle arrest in human HCT-116 cells assessed as accumulation of cells at G0/G1 phase at 0.2 uM measured after 24 hrs by PI/RNase staining based flow cytometry analysis (reference value: 32.88%). It counts as functional.
Data set [6] deals with A549. As to the kind of experiment: Induction of cell cycle arrest in human A549 cells assessed as accumulation of cells at G0/G1 phase at 0.1 uM measured after 24 hrs by PI/RNase staining based analysis (reference value: 41.91%). In kind it is functional.
The test system of data set [7] is A549. As to the kind of experiment: Induction of apoptosis in human A549 cells assessed as live cells at 0.1 uM measured after 24 hrs by Annexin V-APC/PI staining based flow cytometry analysis (reference value: 96.91%). In kind it is functional.
Data set [8] concerns HCT-116. As to the kind of experiment: Induction of autophagy in human HCT-116 cells assessed as increase in LC3-II protein expression measured after 24 hrs by Western blot analysis. In kind it is functional, cell-based. The note with it: dose 0.1-0.3 µM. In short, it runs like this: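 HCT116 cells exposed for 24 h to 0.1, 0.2 or 0.3 μM. Lysed on ice and protein measured by BCA. […] Milk-blocked, probed with anti-LC3A/B or anti-phospho-SQSTM1/p62 (1:1000) plus β-actin, then HRP anti-rabbit and chemiluminescence. Bands normalised to control set to 1. Three independent experiments.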
On the technique in general: In western blotting, separated proteins are transferred to a membrane and probed.

For data set [9], the system named is A549. Put plainly: Induction of apoptosis in human A549 cells assessed as live cells at 0.2 uM measured after 24 hrs by Annexin V-APC/PI staining based flow cytometry analysis (reference value: 96.91%). In kind it is functional.
For data set [10], the system named is HCT-116. As to the kind of experiment: Induction of cell cycle arrest in human HCT-116 cells assessed as accumulation of cells at G2/M phase at 0.3 uM measured after 24 hrs by PI/RNase staining based flow cytometry analysis (reference value: 28.83%). It counts as functional.
In data set [11] the test system is HCT-116. Put plainly: Induction of cell cycle arrest in human HCT-116 cells assessed as accumulation of cells at G2/M phase at 0.2 uM measured after 24 hrs by PI/RNase staining based flow cytometry analysis (reference value: 28.83%). It counts as functional.
Data set [12] deals with HCT-116. Put plainly: Induction of cell cycle arrest in human HCT-116 cells assessed as accumulation of cells at G2/M phase at 0.1 uM measured after 24 hrs by PI/RNase staining based flow cytometry analysis (reference value: 28.83%). In kind it is functional.
Data set [13] deals with A549. Put plainly: Induction of apoptosis in human A549 cells assessed as early apoptotic cells at 0.2 uM measured after 24 hrs by Annexin V-APC/PI staining based flow cytometry analysis (reference value: 1.73%). It counts as functional.
A short description of data set [14]: Cytotoxicity against human NCM460 cells assessed as inhibition of cell proliferation measured after 72 hrs by CCK-8 assay. In kind it is toxicity, cell-based. In short, it runs like this: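 NCM460 normal colonic epithelial cells seeded at 2×10^3 cells/well and grown overnight in RPMI-1640 with 10% FBS. Compounds added at a range of concentrations, 0.1% DMSO as negative control, 72 h at 37 °C. Read-out by CCK-8 (10%, 2 h) at 450 nm. Survival = (As−Ab)/(Ac−Ab)×100%; IC50 taken as concentration giving 50% inhibition of proliferation.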

The subject of data set [15] is A549. Put plainly: Induction of apoptosis in human A549 cells assessed as dead cells at 0.2 uM measured after 24 hrs by Annexin V-APC/PI staining based flow cytometry analysis (reference value: 0.50%). In kind it is functional.
The test system of data set [16] is HCT-116. As to the kind of experiment: Induction of cell cycle arrest in human HCT-116 cells assessed as accumulation of cells at S phase at 0.1 uM measured after 24 hrs by PI/RNase staining based flow cytometry analysis (reference value: 38.29%). In kind it is functional.
Data set [17] deals with A549. Put plainly: Induction of cell cycle arrest in human A549 cells assessed as accumulation of cells at G0/G1 phase at 0.3 uM measured after 24 hrs by PI/RNase staining based analysis (reference value: 41.91%). In kind it is functional.
Data set [18] can be described thus: Octanol-water partition coefficient, log P of the compound at pH 7.4 at 4 mg measured after 24 hrs by liquid chromatography. In kind it is physicochemical. In short, it runs like this: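 4 mg of compound was dissolved in 1 mL water-saturated n-octanol and held 24 h at room temperature, then centrifuged. The supernatant was mixed with an equal volume of octanol-saturated water, stood 24 h, centrifuged and the phases separated. Phase concentrations were measured by LC standard curves. log P = log(C_octanol/C_water). At least three independent runs.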

Data set [19] deals with A549. As to the kind of experiment: Induction of cell cycle arrest in human A549 cells assessed as accumulation of cells at G2/M phase at 0.1 uM measured after 24 hrs by PI/RNase staining based analysis (reference value: 10.22%). It counts as functional.
Another data set relates to AGS. Put plainly: Cytotoxicity against human AGS cells assessed as inhibition of cell proliferation measured after 72 hrs by CCK-8 assay. It counts as functional, cell-based. In short, it runs like this:
as §1

Data set [20] concerns A549. As to the kind of experiment: Induction of cell cycle arrest in human A549 cells assessed as accumulation of cells at S phase at 0.1 uM measured after 24 hrs by PI/RNase staining based analysis (reference value: 24.95%). It counts as functional.

Molecules are shown by their SMILES.

One may read the IC50 as the midpoint of a concentration-inhibition curve. Usually logD stands for lipophilicity at a set pH, counting ionised and neutral species. A higher logD goes with higher lipophilicity. For `COc1ccc(/C=C(/C(=O)N2CCN(c3ccc(C)cc3)CC2)c2cc(OC)c(OC)c(OC)c2)cc1O`, the inhibition result at Tubulin (Homo sapiens) was “Dose-Dependent Effect”. The Activity in the data set with A549 [1] is 0.83%; in the data set with A549 [2], 21.09%; in the data set with A549 [3] it was 7.17%; in the data set on HCT-116 [5], 34.17%; in the data set with A549 [6], 69.3%; with A549 [7] it was 86.04%. Besides, the Activity entry in the data set with HCT-116 [8] is “Dose-Dependent Effect”; with A549 [9], 76.79%; in the data set with HCT-116 [10], 88.26%; with HCT-116 [11], 44.67%; in the data set with HCT-116 [12], 33.79%; in the data set with A549 [13], 17.43%. For the same compound, the Activity with A549 [15] amounted to 1.05%; with HCT-116 [16] it was 31.95%; in the data set with A549 [17], 87.18%; with A549 [19], 5.75%; with A549 [20] it was 24.95%. Also, the half-maximal inhibitory concentration (IC50) with A549 [4] came out at 253 nM; in the data set with AGS, 574 nM. In data set [14], the IC50 at 72 h came to 1090 nM. The compound also yielded a logD at 24 h in data set [18] of -0.013.
